# Reference: ChEMBL document CHEMBL3232832, “Derivatives of dibenzothiophene for positron emission tomography imaging of α7-nicotinic acetylcholine receptors” (J Med Chem, 2013)
# Assays:
# [1] = Selectivity ratio of Ki for alpha4beta2 nAChR (unknown origin) to Ki for rat cortical membrane alpha7 nAChR
# [2] = Ratio of drug uptake in cortex to cerebellum in mouse; type: ADME, organism-based; conditions: in vivo
# [3] = molecular target: T1, Neuronal acetylcholine receptor subunit alpha-7 (Rattus norvegicus, UniProt Q05941); experiment: Displacement of [125I]alpha-bungarotoxin from rat cortical membrane alpha7-nAChR after 150 mins by gamma-counting analysis
# T1 sequence (Q05941 whole entry): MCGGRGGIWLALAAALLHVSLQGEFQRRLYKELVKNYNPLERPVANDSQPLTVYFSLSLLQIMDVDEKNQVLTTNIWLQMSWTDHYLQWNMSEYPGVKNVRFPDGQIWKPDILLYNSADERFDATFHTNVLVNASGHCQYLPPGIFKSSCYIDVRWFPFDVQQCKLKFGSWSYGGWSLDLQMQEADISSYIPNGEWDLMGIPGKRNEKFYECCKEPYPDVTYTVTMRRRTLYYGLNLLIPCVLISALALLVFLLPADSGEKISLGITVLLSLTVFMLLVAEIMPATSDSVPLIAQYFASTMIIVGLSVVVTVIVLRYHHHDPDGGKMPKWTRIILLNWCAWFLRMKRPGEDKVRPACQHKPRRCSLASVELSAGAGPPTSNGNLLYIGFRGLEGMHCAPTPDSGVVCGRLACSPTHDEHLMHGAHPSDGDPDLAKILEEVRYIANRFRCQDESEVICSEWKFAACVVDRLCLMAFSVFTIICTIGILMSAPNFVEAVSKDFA
# [4] = molecular target: T1, Neuronal acetylcholine receptor subunit alpha-7; experiment: Displacement of [3H]MLA from rat alpha7 nAChR
# [5] = molecular target: Neuronal acetylcholine receptor subunit alpha-7 (Homo sapiens, UniProt P36544); experiment: Binding affinity to alpha7 nAChR (unknown origin)
# Chain of Neuronal acetylcholine receptor subunit alpha-7 (Homo sapiens, UniProt P36544) (P36544 whole entry): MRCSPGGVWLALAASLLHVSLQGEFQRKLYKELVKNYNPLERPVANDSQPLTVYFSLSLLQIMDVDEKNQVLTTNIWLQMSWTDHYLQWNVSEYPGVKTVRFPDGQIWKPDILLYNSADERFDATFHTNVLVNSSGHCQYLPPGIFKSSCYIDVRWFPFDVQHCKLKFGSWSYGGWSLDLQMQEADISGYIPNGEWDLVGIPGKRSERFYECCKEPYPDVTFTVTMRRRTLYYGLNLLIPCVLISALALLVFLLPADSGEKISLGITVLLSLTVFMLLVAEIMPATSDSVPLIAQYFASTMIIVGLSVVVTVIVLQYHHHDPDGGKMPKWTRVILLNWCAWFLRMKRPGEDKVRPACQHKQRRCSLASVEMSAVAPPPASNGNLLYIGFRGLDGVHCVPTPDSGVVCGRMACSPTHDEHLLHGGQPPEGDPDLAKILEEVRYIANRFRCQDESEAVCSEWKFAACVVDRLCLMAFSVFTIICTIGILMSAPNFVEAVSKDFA
# Nucleic Acid [6] = experiment: Ratio of drug uptake in cortex to cerebellum in CD-1 mouse by gamma-counting analysis; type: ADME, tissue-based; conditions: in vivo
# Nucleic Acid [7] = experiment: Ratio of drug uptake in cortex to cerebellum in pig; type: ADME, tissue-based, Sus scrofa; conditions: in vivo
# Nucleic Acid [8] = experiment: Ratio of drug uptake in cortex to cerebellum in CD-1 mouse at 0.67 MBq after 5 to 120 mins; type: ADME; conditions: in vivo
# Cerebellum [9] = experiment: Drug uptake in CD-1 mouse cerebellum at 70 uCi, iv followed by compound washout by gamma-counting analysis; type: ADME, organism-based; conditions: in vivo
# Outline: (§1)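 Male CD-1 mice (25–30 g), three per time point. [18F] radiotracer (70 µCi, SA 8000–12000 mCi/µmol, in 0.2 mL saline) given by tail vein. Killed at several times up to 90 min. Dissected regions weighed and gamma counted against injectate standards, giving %ID/g.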
# Thalamus = experiment: Drug uptake in CD-1 mouse thalamus at 70 uCi, iv followed by compound washout by gamma-counting analysis; type: ADME, organism-based; conditions: in vivo
# Outline: (§2)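 Male CD-1 mice (25–30 g) given [18F]radioligand i.v. into a lateral tail vein (70 µCi, 8000–12000 mCi/µmol, in 0.2 mL saline). Killed by cervical dislocation at various times, three per time point. Brains dissected on ice; regions weighed and gamma-counted with injectate standards. Result as %ID/g.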
# Cerebellum [10] = experiment: Drug uptake in CD-1 mouse cerebellum at 0.07 mCi, iv after 90 mins in presence of 3-(1,4-Diazabicyclo[3.2.2]nonan-4-yl)-6-fluorodibenzo[b,d]thiophene 5,5-Dioxide; type: ADME, organism-based; conditions: in vivo, 1.5 h
# Outline: (§3)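 Male CD-1 mice, n=3. [18F] radiotracer (70 µCi, 0.2 mL) given i.v. together with unlabeled blocker in saline pH 5.5. Brain regions dissected at 90 min, gamma counted, expressed as %ID/g.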
# [11] = Drug uptake in CD-1 mouse superior and inferior colliculus at 0.07 mCi, iv after 90 mins in presence of 3-(1,4-Diazabicyclo[3.2.2]nonan-4-yl)dibenzo[b,d]-thiophene 5,5-dioxide; type: ADME, organism-based; conditions: in vivo, 1.5 h
# Outline: (§4)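 Male CD-1 mice. [18F]tracer (0.07 mCi, SA 11000 mCi/µmol, i.v.) co-injected with α7 antagonist blocker at 0.001, 0.0045 or 0.014 mg/kg, handled as in the dose-escalation blockade. Brain regions harvested at 90 min and gamma-counted. %ID/g, mean ± SD, n=3; ANOVA versus controls.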
# Hippocampus [12] = experiment: Drug uptake in CD-1 mouse hippocampus at 70 uCi, iv followed by compound washout by gamma-counting analysis; type: ADME, organism-based; conditions: in vivo; outline: as §1
# [13] = Drug uptake in CD-1 mouse frontal cortex at 70 uCi, iv followed by compound washout by gamma-counting analysis; type: ADME, organism-based; conditions: in vivo; outline: as §1
# Cerebellum [14] = experiment: Drug uptake in CD-1 mouse cerebellum at 0.07 mCi, iv after 90 mins in presence of 7-(1,4-Diazabicyclo[3.2.2]nonan-4-yl)-2-fluorodibenzo[b,d]-thiophene 5,5-Dioxide; type: ADME, organism-based; conditions: in vivo, 1.5 h; outline: as §3
# Nucleic Acid [15] = experiment: Ratio of drug uptake from superior and inferior colliculus to cerebellum in CD-1 mouse after 90 mins; type: ADME, nucleic-acid assay; conditions: 1.5 h
# Outline: (§5)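 CD-1 mouse baseline biodistribution after i.v. [18F]radioligand (70 µCi, 8000–12000 mCi/µmol, in 0.2 mL saline), three mice per time point to 90 min. Regional gamma-counting gave %ID/g, and each region was expressed as a ratio to cerebellum.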
# Cerebellum [16] = experiment: Drug uptake in CD-1 mouse colliculus at 0.07 mCi, iv after 90 mins relative to drug uptake in CD-1 mouse cerebellum; type: ADME, organism-based; conditions: in vivo, 1.5 h
# Nucleic Acid [17] = experiment: Ratio of drug uptake from hippocampus to cerebellum in CD-1 mouse after 90 mins; type: ADME, nucleic-acid assay; conditions: 1.5 h
# [18] = Drug uptake in CD-1 mouse superior and inferior colliculus at 70 uCi, iv followed by compound washout by gamma-counting analysis; type: ADME, organism-based; conditions: in vivo; outline: as §2
# Cerebellum [19] = experiment: Ratio of clearance in CD-1 mouse cerebellum to clearance in CD-1 mouse other brain tissues at 70 uCi, iv followed by compound washout after 90 mins by gamma-counting analysis; type: ADME, organism-based; conditions: in vivo, 1.5 h; outline: as §5
# Cerebellum [20] = experiment: Drug uptake in CD-1 mouse cerebellum at 0.07 mCi, iv after 90 mins in presence of 3-(1,4-Diazabicyclo[3.2.2]nonan-4-yl)dibenzo[b,d]-thiophene 5,5-dioxide; type: ADME, organism-based; conditions: in vivo, 1.5 h
# Mus musculus [21] = experiment: Toxicity in CD-1 mouse assessed as change in locomotor activity at 0.07 mCi, iv after 90 mins in presence of 7-(1,4-Diazabicyclo[3.2.2]nonan-4-yl)-2-fluorodibenzo[b,d]-thiophene 5,5-Dioxide; type: organism-based; conditions: in vivo, 1.5 h
# Outline: (§6)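 CD-1 mice observed for behavioral and locomotor changes during self-blockade studies. [18F]tracer (0.07 mCi, i.v.) was co-injected with the non-radioactive ligand at 0.3 or 0.2 mg/kg i.v., dissolved in saline at pH 5.5. Brains were harvested at 90 min.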
# Mus musculus [22] = experiment: Toxicity in CD-1 mouse assessed as change in behavioral activity at 0.07 mCi, iv after 90 mins in presence of 7-(1,4-Diazabicyclo[3.2.2]nonan-4-yl)-2-fluorodibenzo[b,d]-thiophene 5,5-Dioxide; type: organism-based; conditions: in vivo, 1.5 h; outline: as §6
# Striatum = experiment: Drug uptake in CD-1 mouse striatum at 70 uCi, iv followed by compound washout by gamma-counting analysis; type: ADME, organism-based; conditions: in vivo; outline: as §2
# Hippocampus [23] = experiment: Drug uptake in CD-1 mouse hippocampus at 0.07 mCi, iv after 90 mins in presence of 3-(1,4-Diazabicyclo[3.2.2]nonan-4-yl)dibenzo[b,d]-thiophene 5,5-dioxide; type: ADME, organism-based; conditions: in vivo, 1.5 h
# Nucleic Acid [24] = experiment: Ratio of drug uptake from cortex to cerebellum in CD-1 mouse after 90 mins; type: ADME, tissue-based; conditions: 1.5 h
# Brain = experiment: Drug uptake in CD-1 mouse other brain regions at 0.07 mCi, iv after 90 mins in presence of 3-(1,4-Diazabicyclo[3.2.2]nonan-4-yl)dibenzo[b,d]-thiophene 5,5-dioxide; type: ADME, organism-based; conditions: in vivo, 1.5 h; outline: as §4
# [25] = Selectivity ratio of Ki for human 5HT3 receptor to Ki for rat cortical membrane alpha7 nAChR
# [26] = molecular target: T1, Neuronal acetylcholine receptor subunit alpha-7; experiment: Displacement of [125I]alpha-bungarotoxin from Sprague-Dawley rat brain alpha7-nAChR after 3 hrs
# [27] = molecular target: T1, Neuronal acetylcholine receptor subunit alpha-7; experiment: Displacement of [125I]-alpha-BTX from rat alpha7-nAChR after 2 hrs by scintillation counting analysis
# Nucleic Acid [28] = experiment: Ratio of drug uptake in cortex to cerebellum in Danish Landrace pig; type: ADME, tissue-based, Sus scrofa; conditions: in vivo
# [29] = molecular target: T1, Neuronal acetylcholine receptor subunit alpha-7; experiment: Binding affinity to rat brain alpha7 nAChR
smiles,measurement,setting,value
O=S1(=O)c2ccccc2-c2c(N3CCN4CCC3CC4)ccc(F)c21,Ratio Ki,[1],210
[18F]c1ccccc1-c1cnc2c(c1)CC1(CN3CCC1CC3)O2 (stereo unspecified),Ratio,[2],0.8
same,Ki,[3],3.3 nM
same,Ki,[4],0.2 nM
CN1C[C@H]2CN(c3ccc4c(c3)C(=O)c3cc(N5C[C@@H]6CN([11CH3])[C@@H]6C5)ccc3-4)C[C@H]21,Ki,[5],0.092 nM
O=S1(=O)c2ccc(I)cc2-c2ccc(N3CCN4CCC3CC4)cc21,Ratio Ki,[1],63
[11CH3]N1CC2CN(c3ccc(-c4ccc5[nH]ccc5c4)nn3)CC2C1 (stereo unspecified),Ki,[5],0.24 nM
same,Ratio,Nucleic Acid [6],0.5
O=S1(=O)c2ccccc2-c2ccc(N3CCN4CCC3CC4)c(F)c21,Ratio Ki,[1],66
[18F]c1ccc(-c2nnc(N3CCN4CCC3CC4)o2)cc1,Ratio,[2],0.4
same,Ratio,Nucleic Acid [7],0.8
same,Ki,[3],38 nM
same,Ki,[5],11.6 nM
O=[11C](Nc1ccc(Br)cc1)OC1CN2CCC1CC2 (stereo unspecified),Ratio,[2],0.3
[125I]c1occc1-c1cnc2c(c1)CC1(CN3CCC1CC3)O2 (stereo unspecified),Ratio,Nucleic Acid [8],0.6
O=S1(=O)c2ccc([18F])cc2-c2ccc(N3CCN4CCC3CC4)cc21,Drug uptake,Cerebellum [9],Active
same,Drug uptake,Thalamus,Active
same,Drug uptake,Cerebellum [10],Active
same,Drug uptake,[11],Not Active
same,Drug uptake,Hippocampus [12],Active
same,Drug uptake,[13],Active
same,Drug uptake,Cerebellum [14],Active
same,Ratio,Nucleic Acid [15],2
same,Drug uptake,Cerebellum [16],80%
same,Ratio,Nucleic Acid [17],3.1
same,Drug uptake,[18],Active
same,Ratio,Cerebellum [19],4.5
same,Drug uptake,Cerebellum [20],Not Active
same,Activity,Mus musculus [21],Non-toxic
same,Activity,Mus musculus [22],Non-toxic
same,Drug uptake,Striatum,Active
same,Drug uptake,Hippocampus [23],Not Active
same,Ratio,Nucleic Acid [24],2
same,Drug uptake,Brain,Not Active
O=S1(=O)c2cc(N3CCN4CCC3CC4)ccc2-c2cccc(F)c21,Ratio Ki,[25],561
same,Ratio Ki,[1],1370
[11CH3]c1ccc(OC(=O)N2CCN3CCC2CC3)cc1,Ratio,[2],0.6
same,Ki,[26],46 nM
[11CH3]n1cccc1-c1nnc(N2CCN3CCC2CC3)o1,Ki,[3],20.4 nM
same,Ki,[27],2.2 nM
same,Ratio,Nucleic Acid [28],1
[11CH3]N1CC2CN(c3ccc4oc5ccccc5c(=O)c4c3)CC2C1 (stereo unspecified),Ki,[4],11 nM
[11CH3]N1CC2CN(c3ccc(-c4ccccc4)nn3)CC2C1 (stereo unspecified),Ratio,[2],0.2
same,Ki,[29],10.8 nM
O=S1(=O)c2ccc(F)cc2-c2ccc(N3CCN4CCC3CC4)cc21,Ratio Ki,[25],378
same,Ratio Ki,[1],663
